Measured values published in ChEMBL document CHEMBL4007382 (Eur J Med Chem, 2017).

Columns and labels:
Acetylcholinesterase [1] = biological target: Acetylcholinesterase (Electrophorus electricus, UniProt O42275); experiment: Inhibition of electric eel AChE using S-acetylthiocholine iodide as substrate preincubated for 60 mins followed by substrate addition measured after 5 mins by Ellman's method
Acetylcholinesterase [2] = biological target: Acetylcholinesterase (Homo sapiens, UniProt P22303); experiment: Inhibition of human erythrocytes AChE using S-acetylthiocholine iodide as substrate preincubated for 60 mins followed by substrate addition measured after 5 mins by Ellman's method
Sequence of Acetylcholinesterase (Homo sapiens, UniProt P22303) (P22303 whole entry): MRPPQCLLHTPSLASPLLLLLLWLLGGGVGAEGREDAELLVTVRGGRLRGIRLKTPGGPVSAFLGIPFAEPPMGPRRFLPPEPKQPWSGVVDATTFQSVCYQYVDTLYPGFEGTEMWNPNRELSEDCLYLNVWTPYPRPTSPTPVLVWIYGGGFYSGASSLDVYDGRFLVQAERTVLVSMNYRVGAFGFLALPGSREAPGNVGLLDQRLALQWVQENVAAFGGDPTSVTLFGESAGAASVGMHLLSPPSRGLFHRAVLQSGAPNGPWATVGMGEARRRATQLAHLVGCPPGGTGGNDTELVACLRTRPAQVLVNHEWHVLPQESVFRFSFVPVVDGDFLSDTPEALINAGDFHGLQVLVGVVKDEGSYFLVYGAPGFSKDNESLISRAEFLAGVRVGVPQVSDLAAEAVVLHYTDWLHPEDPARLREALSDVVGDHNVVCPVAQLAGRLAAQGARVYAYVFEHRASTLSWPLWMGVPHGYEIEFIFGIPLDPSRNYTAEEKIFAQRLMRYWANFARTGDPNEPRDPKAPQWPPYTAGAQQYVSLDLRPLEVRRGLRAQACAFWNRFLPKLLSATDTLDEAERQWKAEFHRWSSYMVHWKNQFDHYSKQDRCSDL

Cholinesterase [3] = biological target: T1, Cholinesterase (Equus caballus, UniProt P81908); experiment: Inhibition of equine serum BuChE using S-butyrylthiocholine iodide as substrate preincubated for 60 mins followed by substrate addition measured after 5 mins by Ellman's method
T1 sequence (P81908 whole entry): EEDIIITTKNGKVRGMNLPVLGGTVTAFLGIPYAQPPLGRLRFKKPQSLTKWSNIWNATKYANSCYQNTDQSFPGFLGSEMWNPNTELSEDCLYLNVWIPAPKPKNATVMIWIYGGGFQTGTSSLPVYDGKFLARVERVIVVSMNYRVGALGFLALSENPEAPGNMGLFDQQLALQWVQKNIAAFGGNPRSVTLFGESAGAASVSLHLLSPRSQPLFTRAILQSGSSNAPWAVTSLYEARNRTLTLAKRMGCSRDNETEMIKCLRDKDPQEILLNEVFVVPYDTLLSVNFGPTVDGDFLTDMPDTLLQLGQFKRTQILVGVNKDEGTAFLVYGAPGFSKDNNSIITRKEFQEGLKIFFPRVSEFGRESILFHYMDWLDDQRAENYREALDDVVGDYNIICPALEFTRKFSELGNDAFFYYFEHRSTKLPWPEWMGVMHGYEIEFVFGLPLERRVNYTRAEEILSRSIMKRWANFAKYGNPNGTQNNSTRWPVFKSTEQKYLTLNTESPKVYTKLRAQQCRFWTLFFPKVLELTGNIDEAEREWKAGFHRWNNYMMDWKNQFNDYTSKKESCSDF
Summary of the method: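 Equine serum BChE (0.1 U/mL) in 100 mM sodium phosphate, pH 8, was preincubated at 37°C for 60 min with seven inhibitor concentrations (top 1×10^-5 M; stocks in acetonitrile:water 1:9). Added mix contained BTCh 2.5 mM and DTNB 3.4 mM. A412 was read for 5 min at 37°C, with enzyme-free blank subtracted. Triplicates.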

Cholinesterase [4] = biological target: T1, Cholinesterase; experiment: Irreversible inhibition of equine serum BuChE assessed as second order carbamylation rate constant using S-butyrylthiocholine iodide as substrate preincubated up to 45 mins followed by substrate addition measured after 5 mins
Summary of the method: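 Equine BChE, pH 8, 37°C, was preincubated for 1, 2, 4, 8, 15, 30 and 45 min with inhibitor at 1×10^-7 to 5×10^-6 M (seven levels). Residual activity was read by Ellman with BTCh and normalised to a water control at each time. kobs came from a one-phase exponential decay fit; k_I1 came from the linear kobs versus concentration relation.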

Mus musculus [5] = experiment: Cardiotoxicity in Kunming mouse assessed as change in heart rate at 20 mg/kg, ip measured after 1 mins by electrocardiogram (reference value: -4.04 +/- 7.52); type: toxicity, organism-based; settings: in vivo
Mus musculus [6] = experiment: Cardiotoxicity in Kunming mouse assessed as change in heart rate at 20 mg/kg, ip measured after 2 mins by electrocardiogram (reference value: -16.36 +/- 11.14); type: toxicity, organism-based; settings: in vivo
Mus musculus [7] = experiment: Cardiotoxicity in Kunming mouse assessed as change in heart rate at 20 mg/kg, ip measured after 4 mins by electrocardiogram (reference value: -13.79 +/- 13.4); type: toxicity, organism-based; settings: in vivo
Mus musculus [8] = experiment: Cardiotoxicity in Kunming mouse assessed as change in heart rate at 20 mg/kg, ip measured after 5 mins by electrocardiogram (reference value: -14.06 +/- 24.25); type: toxicity, organism-based; settings: in vivo
Mus musculus [9] = experiment: Cardiotoxicity in Kunming mouse assessed as change in heart rate at 20 mg/kg, ip measured after 6 mins by electrocardiogram (reference value: -19.47 +/- 22.55); type: toxicity, organism-based; settings: in vivo, 0.1 h
Mus musculus [10] = experiment: Cardiotoxicity in Kunming mouse assessed as change in heart rate at 20 mg/kg, ip measured after 8 mins by electrocardiogram (reference value: -27.98 +/- 16.02); type: toxicity, organism-based; settings: in vivo
Mus musculus [11] = experiment: Cardiotoxicity in Kunming mouse assessed as change in heart rate at 20 mg/kg, ip measured after 9 mins by electrocardiogram (reference value: -31.96 +/- 17.01); type: toxicity, organism-based; settings: in vivo, 0.15 h
Mus musculus [12] = experiment: Cardiotoxicity in Kunming mouse assessed as change in heart rate at 20 mg/kg, ip measured after 10 mins by electrocardiogram (reference value: -34.85 +/- 19.78); type: toxicity, organism-based; settings: in vivo
Mus musculus [13] = experiment: Cardiotoxicity in Kunming mouse assessed as change in heart rate at 20 mg/kg, ip measured after 11 mins by electrocardiogram (reference value: -35.4 +/- 11.4); type: toxicity, organism-based; settings: in vivo
Mus musculus [14] = experiment: Cardiotoxicity in Kunming mouse assessed as change in heart rate at 20 mg/kg, ip measured after 12 mins by electrocardiogram (reference value: -40.39 +/- 20.17); type: toxicity, organism-based; settings: in vivo, 0.2 h
Mus musculus [15] = experiment: Cardiotoxicity in Kunming mouse assessed as change in heart rate at 20 mg/kg, ip measured after 13 mins by electrocardiogram (reference value: -37.85 +/- 14.54); type: toxicity, organism-based; settings: in vivo
Mus musculus [16] = experiment: Cardiotoxicity in Kunming mouse assessed as change in heart rate at 20 mg/kg, ip measured after 14 mins by electrocardiogram (reference value: -38.12 +/- 19.53); type: toxicity, organism-based; settings: in vivo
Mus musculus [17] = experiment: Cardiotoxicity in Kunming mouse assessed as change in heart rate at 20 mg/kg, ip measured after 15 mins by electrocardiogram (reference value: -35.14 +/- 24.5); type: toxicity, organism-based; settings: in vivo, 0.25 h
Mus musculus [18] = experiment: Cardiotoxicity in Kunming mouse assessed as change in heart rate at 20 mg/kg, ip measured after 17 mins by electrocardiogram (reference value: -38.32 +/- 10.76); type: toxicity, organism-based; settings: in vivo
Mus musculus [19] = experiment: Cardiotoxicity in Kunming mouse assessed as change in heart rate at 20 mg/kg, ip measured after 19 mins by electrocardiogram (reference value: -38.67 +/- 13.91); type: toxicity, organism-based; settings: in vivo
Mus musculus [20] = experiment: Cardiotoxicity in Kunming mouse assessed as change in heart rate at 20 mg/kg, ip measured after 20 mins by electrocardiogram (reference value: -40.16 +/- 13.12); type: toxicity, organism-based; settings: in vivo
Mus musculus [21] = experiment: Cardiotoxicity in Kunming mouse assessed as change in heart rate at 20 mg/kg, ip measured after 22 mins by electrocardiogram (reference value: -41.94 +/- 12.51); type: toxicity, organism-based; settings: in vivo
Mus musculus [22] = experiment: Cardiotoxicity in Kunming mouse assessed as change in heart rate at 20 mg/kg, ip measured after 23 mins by electrocardiogram (reference value: -44.9 +/- 14.57); type: toxicity, organism-based; settings: in vivo
Mus musculus [23] = experiment: Cardiotoxicity in Kunming mouse assessed as change in heart rate at 20 mg/kg, ip measured after 26 mins by electrocardiogram (reference value: -46.48 +/- 17.52); type: toxicity, organism-based; settings: in vivo
Mus musculus [24] = experiment: Cardiotoxicity in Kunming mouse assessed as change in heart rate at 20 mg/kg, ip measured after 28 mins by electrocardiogram (reference value: -49.06 +/- 20.71); type: toxicity, organism-based; settings: in vivo
Mus musculus [25] = experiment: Cardiotoxicity in Kunming mouse assessed as change in heart rate at 20 mg/kg, ip measured after 29 mins by electrocardiogram (reference value: -47.2 +/- 24.77); type: toxicity, organism-based; settings: in vivo
Mus musculus [26] = experiment: Cardiotoxicity in Kunming mouse assessed as change in heart rate at 20 mg/kg, ip measured after 30 mins by electrocardiogram (reference value: -43.78 +/- 22.71); type: toxicity, organism-based; settings: in vivo, 0.5 h
Mus musculus [27] = experiment: Cardiotoxicity in Kunming mouse assessed as change in heart rate at 20 mg/kg, ip measured after 31 mins by electrocardiogram (reference value: -42.8 +/- 29.79); type: toxicity, organism-based; settings: in vivo
Mus musculus [28] = experiment: Cardiotoxicity in Kunming mouse assessed as change in heart rate at 20 mg/kg, ip measured after 34 mins by electrocardiogram (reference value: -35 +/- 23.88); type: toxicity, organism-based; settings: in vivo
Mus musculus [29] = experiment: Cardiotoxicity in Kunming mouse assessed as change in heart rate at 20 mg/kg, ip measured after 35 mins by electrocardiogram (reference value: -31.81 +/- 27.31); type: toxicity, organism-based; settings: in vivo
Mus musculus [30] = experiment: Cardiotoxicity in Kunming mouse assessed as change in heart rate at 20 mg/kg, ip measured after 36 mins by electrocardiogram (reference value: -32.32 +/- 25.52); type: toxicity, organism-based; settings: in vivo, 0.6 h

Sequence of Acetylcholinesterase (Electrophorus electricus, UniProt O42275) (O42275 whole entry): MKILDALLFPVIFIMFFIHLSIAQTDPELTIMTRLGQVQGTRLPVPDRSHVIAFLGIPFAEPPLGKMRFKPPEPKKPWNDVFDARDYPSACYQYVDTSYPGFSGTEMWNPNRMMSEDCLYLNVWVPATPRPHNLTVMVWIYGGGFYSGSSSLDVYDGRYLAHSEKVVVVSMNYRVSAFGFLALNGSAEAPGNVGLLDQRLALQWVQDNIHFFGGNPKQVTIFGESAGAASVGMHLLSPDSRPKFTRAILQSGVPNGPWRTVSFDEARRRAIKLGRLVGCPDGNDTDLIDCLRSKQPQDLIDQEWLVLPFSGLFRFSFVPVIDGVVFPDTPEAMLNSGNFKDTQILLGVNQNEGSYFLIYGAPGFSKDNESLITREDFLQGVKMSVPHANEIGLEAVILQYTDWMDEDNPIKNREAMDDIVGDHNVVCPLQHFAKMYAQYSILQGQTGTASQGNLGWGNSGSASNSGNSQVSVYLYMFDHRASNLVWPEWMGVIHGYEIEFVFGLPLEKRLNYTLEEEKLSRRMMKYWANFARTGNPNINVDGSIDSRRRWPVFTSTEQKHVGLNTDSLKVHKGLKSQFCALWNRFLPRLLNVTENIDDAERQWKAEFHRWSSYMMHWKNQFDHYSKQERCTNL

Row | Structure (SMILES) | IC50 (Acetylcholinesterase [1]) [µM] | IC50 (Acetylcholinesterase [2]) [µM] | IC50 (Cholinesterase [3]) [µM] | Ki (Cholinesterase [4]) [×10⁵ /M/min] | Activity (Mus musculus [5]) [bpm] | Activity (Mus musculus [6]) [bpm] | Activity (Mus musculus [7]) [bpm] | Activity (Mus musculus [8]) [bpm] | Activity (Mus musculus [9]) [bpm] | Activity (Mus musculus [10]) [bpm] | Activity (Mus musculus [11]) [bpm] | Activity (Mus musculus [12]) [bpm] | Activity (Mus musculus [13]) [bpm] | Activity (Mus musculus [14]) [bpm] | Activity (Mus musculus [15]) [bpm] | Activity (Mus musculus [16]) [bpm] | Activity (Mus musculus [17]) [bpm] | Activity (Mus musculus [18]) [bpm] | Activity (Mus musculus [19]) [bpm] | Activity (Mus musculus [20]) [bpm] | other results
1 | CCC(C)(C)NCC(O)c1cc(OC(=O)N(C)C)cc(OC(=O)N(C)C)c1.Cl (stereo not given) | > 100 | > 10 | 0.126 | 1.42 | -18.58 | -21.23 | -26.67 | -28.9 | -31.29 | -32.94 | -34.87 | -40.41 | -42.6 | -46.97 | -43.71 | -51.28 | -49.12 | -40.25 | -41.43 | -40.62 | Activity (Mus musculus [21]): -41.75 bpm; Activity (Mus musculus [22]): -41.98 bpm; Activity (Mus musculus [23]): -42.44 bpm; Activity (Mus musculus [24]): -37.58 bpm; Activity (Mus musculus [25]): -37.74 bpm; Activity (Mus musculus [26]): -36.5 bpm; Activity (Mus musculus [27]): -37.65 bpm; Activity (Mus musculus [28]): -37.47 bpm; Activity (Mus musculus [29]): -37.47 bpm; Activity (Mus musculus [30]): -36.32 bpm
2 | CCN(C)C(=O)Oc1cc(OC(=O)N(C)CC)cc(C(O)CNC(C)(C)CC)c1.Cl (stereo not given) | > 100 | > 10 | 0.116 | 1.49 | -0.1 | -1.28 | 2.55 | 0.25 | -1.48 | -4.23 | -5.8 | -6.25 | -8.17 | -4.45 | -3.93 | -4.15 | -2.32 | 4.98 | 2.88 | 0.13 | Activity (Mus musculus [21]): 0.05 bpm; Activity (Mus musculus [22]): 0.52 bpm; Activity (Mus musculus [23]): -0.88 bpm; Activity (Mus musculus [24]): -7.52 bpm; Activity (Mus musculus [25]): -5.1 bpm; Activity (Mus musculus [26]): -1.5 bpm; Activity (Mus musculus [27]): 1.28 bpm; Activity (Mus musculus [28]): -5.5 bpm; Activity (Mus musculus [29]): -11.4 bpm; Activity (Mus musculus [30]): -25.47 bpm
3 | CN(C)C(=O)Oc1cc(OC(=O)N(C)C)cc(C(O)CNC(C)(C)C)c1 (stereo not given) [BAMBUTEROL] | > 100 | > 10 | 0.119 | 1.44 | -2.81 | -2.66 | 3.77 | 17.67 | 16.63 | 9.76 | 0.55 | -0.24 | 5.19 | 15.49 | 15.31 | 39.93 | 53.3 | 45.59 | 38.36 | 34.4 | Activity (Mus musculus [21]): 48.65 bpm; Activity (Mus musculus [22]): 48.77 bpm; Activity (Mus musculus [23]): 11.92 bpm; Activity (Mus musculus [24]): -15.03 bpm; Activity (Mus musculus [25]): -23.87 bpm; Activity (Mus musculus [26]): -20.41 bpm; Activity (Mus musculus [27]): -13.49 bpm; Activity (Mus musculus [28]): -6.04 bpm; Activity (Mus musculus [29]): -2.92 bpm; Activity (Mus musculus [30]): -26.54 bpm
